Reference: ChEMBL document CHEMBL1275285, “Synthesis, antimicrobial and anti-inflammatory activities of novel 5-(1-adamantyl)-1,3,4-thiadiazole derivatives” (2010)
Converted amounts (≈) assume the structure as drawn. The source made the active and inactive calls. No cut-off for these calls is given here.

What was measured:
Assay type in all cases: functional
Staphylococcus aureus [1] = test: Antimicrobial activity against Staphylococcus aureus IFO 3060 at 200 ug/8 mm disk after 24 hrs by agar disk diffusion method
Method in brief: (§1)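 Agar disc diffusion on Mueller-Hinton agar: 8 mm filter paper discs moistened with compound in DMSO (200 per disc) placed on plates pre-inoculated with each organism; incubated at 37 °C; growth inhibition zone diameter read after 24 h for bacteria, 48 h for C. albicans.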

Bacillus subtilis [2] = test: Antimicrobial activity against Bacillus subtilis IFO 3007 at 200 ug/8 mm disk after 24 hrs by agar disk diffusion method; method in brief: as §1
Micrococcus luteus [3] = test: Antimicrobial activity against Micrococcus luteus IFO 3232 at 200 ug/8 mm disk after 24 hrs by agar disk diffusion method; method in brief: as §1
Escherichia coli [4] = test: Antimicrobial activity against Escherichia coli IFO 3301 at 200 ug/8 mm disk after 24 hrs by agar disk diffusion method; method in brief: as §1
Pseudomonas aeruginosa [5] = test: Antimicrobial activity against Pseudomonas aeruginosa IFO 3448 at 200 ug/8 mm disk after 24 hrs by agar disk diffusion method; method in brief: as §1
Candida albicans [6] = test: Antimicrobial activity against Candida albicans IFO 0583 at 200 ug/8 mm disk after 48 hrs by agar disk diffusion method; method in brief: as §1
Rattus norvegicus [7] = test: Antiinflammatory activity in Sprague-Dawley rat assessed as inhibition of carrageenan-induced paw edema at 20 mg/kg, ip administered 1 hrs before carrageenan challenge relative to untreated control; conditions: route intraperitoneal
Rattus norvegicus [8] = test: Antiinflammatory activity in Sprague-Dawley rat assessed as inhibition of carrageenan-induced paw edema at 40 mg/kg, ip administered 1 hrs before carrageenan challenge relative to untreated control; conditions: route intraperitoneal
Escherichia coli [9] = test: Antimicrobial activity against Escherichia coli IFO 3301 after 24 hrs; conditions: IFO 3301, 24 h
Method in brief: (§2)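 MIC by two-fold serial dilution in wells inoculated with 10^6 CFU/mL of each organism; incubated at 36 °C for 24 h (bacteria); MIC taken as lowest concentration giving no visible growth by unaided eye.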

Pseudomonas aeruginosa [10] = test: Antimicrobial activity against Pseudomonas aeruginosa IFO 3448 after 24 hrs; method in brief: as §2
Staphylococcus aureus [11] = test: Antimicrobial activity against Staphylococcus aureus IFO 3060 at 100 ug/8 mm disk after 24 hrs by agar disk diffusion method
Method in brief: (§3)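 Agar disc diffusion on Mueller-Hinton agar. Sterile 8 mm filter-paper discs were moistened with the agent dissolved in DMSO and placed on plates already inoculated with the organism. Plates were incubated at 37 °C, and growth-inhibition zone diameters were measured after 24 h.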

Bacillus subtilis [12] = test: Antimicrobial activity against Bacillus subtilis IFO 3007 at 100 ug/8 mm disk after 24 hrs by agar disk diffusion method; method in brief: as §3
Micrococcus luteus [13] = test: Antimicrobial activity against Micrococcus luteus IFO 3232 at 100 ug/8 mm disk after 24 hrs by agar disk diffusion method; method in brief: as §3
Escherichia coli [14] = test: Antimicrobial activity against Escherichia coli IFO 3301 at 100 ug/8 mm disk after 24 hrs by agar disk diffusion method; method in brief: as §3
Pseudomonas aeruginosa [15] = test: Antimicrobial activity against Pseudomonas aeruginosa IFO 3448 at 100 ug/8 mm disk after 24 hrs by agar disk diffusion method; method in brief: as §3
Staphylococcus aureus [16] = test: Antimicrobial activity against Staphylococcus aureus IFO 3060 after 24 hrs
Method in brief: (§4)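 MIC by two-fold serial dilution in wells, inoculated with microbial suspensions at 10^6 CFU/mL. Incubation was at 36 °C for 24 h (bacteria) or 48 h (C. albicans). MIC was the lowest concentration fully inhibiting visible growth, read by unaided eye.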

Bacillus subtilis [17] = test: Antimicrobial activity against Bacillus subtilis IFO 3007 after 24 hrs; method in brief: as §2
Micrococcus luteus [18] = test: Antimicrobial activity against Micrococcus luteus IFO 3232 after 24 hrs; method in brief: as §4
Rattus norvegicus [19] = test: Antiinflammatory activity in Sprague-Dawley rat assessed as inhibition of carrageenan-induced paw edema at 5 mg/kg, ip administered 1 hrs before carrageenan challenge relative to untreated control; conditions: route intraperitoneal
Candida albicans [20] = test: Antimicrobial activity against Candida albicans IFO 0583 at 100 ug/8 mm disk after 48 hrs by agar disk diffusion method
Method in brief: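 Reference antifungal applied at 100 per 8 mm disc on Mueller-Hinton agar pre-inoculated with C. albicans; 37 °C incubation; inhibition zone diameter measured at 48 h.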

Candida albicans [21] = test: Antimicrobial activity against Candida albicans IFO 0583 after 48 hrs; conditions: IFO 0583, 48 h; method in brief: as §4

O=c1[nH]nc(C23CC4CC(CC(C4)C2)C3)s1
growth inhibition (GI) (Staphylococcus aureus [1]): inactive
growth inhibition (GI) (Bacillus subtilis [2]): inactive
growth inhibition (GI) (Micrococcus luteus [3]): inactive
growth inhibition (GI) (Escherichia coli [4]): inactive
growth inhibition (GI) (Pseudomonas aeruginosa [5]): inactive
growth inhibition (GI) (Candida albicans [6]): inactive

S=c1sc(C23CC4CC(CC(C4)C2)C3)nn1Cc1ccccc1
growth inhibition (GI) (Staphylococcus aureus [1]): inactive
growth inhibition (GI) (Bacillus subtilis [2]): inactive
growth inhibition (GI) (Micrococcus luteus [3]): inactive
growth inhibition (GI) (Escherichia coli [4]): inactive
growth inhibition (GI) (Pseudomonas aeruginosa [5]): inactive
growth inhibition (GI) (Candida albicans [6]): inactive
inhibition in vivo at 20 mg/kg (Rattus norvegicus [7]): 1.12%
inhibition in vivo at 40 mg/kg (Rattus norvegicus [8]): 0.92%

S=c1[nH]nc(C23CC4CC(CC(C4)C2)C3)s1
GI (Staphylococcus aureus [1]): 13 mm
GI (Bacillus subtilis [2]): 13 mm
growth inhibition (GI) (Micrococcus luteus [3]): inactive
GI (Escherichia coli [4]): 27 mm
GI (Pseudomonas aeruginosa [5]): 20 mm
growth inhibition (GI) (Candida albicans [6]): inactive
MIC (Escherichia coli [9]): 0.5 µg/mL (≈ 1.98 µM)
MIC (Pseudomonas aeruginosa [10]; IFO 3448, 24 h): 2 µg/mL (≈ 7.92 µM)

S=c1sc(C23CC4CC(CC(C4)C2)C3)nn1Cc1ccc(Cl)cc1
growth inhibition (GI) (Staphylococcus aureus [1]): inactive
growth inhibition (GI) (Bacillus subtilis [2]): inactive
growth inhibition (GI) (Micrococcus luteus [3]): inactive
growth inhibition (GI) (Escherichia coli [4]): inactive
growth inhibition (GI) (Pseudomonas aeruginosa [5]): inactive
growth inhibition (GI) (Candida albicans [6]): inactive

GENTAMICIN
GI (Staphylococcus aureus [11]): 26 mM
GI (Bacillus subtilis [12]): 25 mM
GI (Micrococcus luteus [13]): 18 mM
GI (Escherichia coli [14]): 20 mM
GI (Pseudomonas aeruginosa [15]): 19 mM
MIC (Staphylococcus aureus [16]): 2 µg/mL
MIC (Bacillus subtilis [17]): 2 µg/mL
MIC (Micrococcus luteus [18]): 2 µg/mL
MIC (Pseudomonas aeruginosa [10]): 1 µg/mL

Fc1ccc(Cn2nc(C34CC5CC(CC(C5)C3)C4)sc2=S)cc1
growth inhibition (GI) (Staphylococcus aureus [1]): inactive
growth inhibition (GI) (Bacillus subtilis [2]): inactive
growth inhibition (GI) (Micrococcus luteus [3]): inactive
growth inhibition (GI) (Escherichia coli [4]): inactive
growth inhibition (GI) (Pseudomonas aeruginosa [5]): inactive
GI (Candida albicans [6]): 14 mm

Fc1ccc(NC(=S)Nc2nnc(C34CC5CC(CC(C5)C3)C4)s2)cc1
GI (Staphylococcus aureus [1]): 14 mm
GI (Bacillus subtilis [2]): 19 mm
GI (Micrococcus luteus [3]): 11 mm
growth inhibition (GI) (Escherichia coli [4]): inactive
growth inhibition (GI) (Pseudomonas aeruginosa [5]): inactive
growth inhibition (GI) (Candida albicans [6]): inactive
MIC (Bacillus subtilis [17]; IFO 3007, 24 h): 4 µg/mL (≈ 10.3 µM)

O=C(O)Cn1nc(C23CC4CC(CC(C4)C2)C3)sc1=S
GI (Staphylococcus aureus [1]): 18 mm
GI (Bacillus subtilis [2]): 22 mm
GI (Micrococcus luteus [3]): 16 mm
growth inhibition (GI) (Escherichia coli [4]): inactive
growth inhibition (GI) (Pseudomonas aeruginosa [5]): inactive
GI (Candida albicans [6]): 17 mm
MIC (Bacillus subtilis [17]; IFO 3007, 24 h): 2 µg/mL (≈ 6.44 µM)
inhibition in vivo at 20 mg/kg (Rattus norvegicus [7]): 29.5%
inhibition in vivo at 40 mg/kg (Rattus norvegicus [8]): 32.7%

CN1CCN(Cn2nc(C34CC5CC(CC(C5)C3)C4)sc2=S)CC1
GI (Staphylococcus aureus [1]): 13 mm
GI (Bacillus subtilis [2]): 14 mm
GI (Micrococcus luteus [3]): 14 mm
growth inhibition (GI) (Escherichia coli [4]): inactive
growth inhibition (GI) (Pseudomonas aeruginosa [5]): inactive
growth inhibition (GI) (Candida albicans [6]): inactive

S=c1sc(C23CC4CC(CC(C4)C2)C3)nn1CN1CCN(c2ccccc2)CC1
growth inhibition (GI) (Staphylococcus aureus [1]): inactive
GI (Bacillus subtilis [2]): 14 mm
growth inhibition (GI) (Micrococcus luteus [3]): inactive
growth inhibition (GI) (Escherichia coli [4]): inactive
growth inhibition (GI) (Pseudomonas aeruginosa [5]): inactive
growth inhibition (GI) (Candida albicans [6]): inactive

O=C(O)CCn1nc(C23CC4CC(CC(C4)C2)C3)sc1=S
GI (Staphylococcus aureus [1]): 11 mm
GI (Bacillus subtilis [2]): 13 mm
growth inhibition (GI) (Micrococcus luteus [3]): inactive
growth inhibition (GI) (Escherichia coli [4]): inactive
growth inhibition (GI) (Pseudomonas aeruginosa [5]): inactive
GI (Candida albicans [6]): 11 mm
inhibition in vivo at 20 mg/kg (Rattus norvegicus [7]): 7.47%
inhibition in vivo at 40 mg/kg (Rattus norvegicus [8]): 36.8%

O=[N+]([O-])c1ccc(Cn2nc(C34CC5CC(CC(C5)C3)C4)sc2=S)cc1
growth inhibition (GI) (Staphylococcus aureus [1]): inactive
growth inhibition (GI) (Bacillus subtilis [2]): inactive
growth inhibition (GI) (Micrococcus luteus [3]): inactive
growth inhibition (GI) (Escherichia coli [4]): inactive
growth inhibition (GI) (Pseudomonas aeruginosa [5]): inactive
growth inhibition (GI) (Candida albicans [6]): inactive

COc1ccc2c(c1)c(CC(=O)O)c(C)n2C(=O)c1ccc(Cl)cc1 [INDOMETHACIN]
inhibition in vivo at 5 mg/kg (Rattus norvegicus [19]): 52.8%

CC(C(=O)O)n1nc(C23CC4CC(CC(C4)C2)C3)sc1=S (racemic)
GI (Staphylococcus aureus [1]): 18 mm
GI (Bacillus subtilis [2]): 20 mm
GI (Micrococcus luteus [3]): 13 mm
growth inhibition (GI) (Escherichia coli [4]): inactive
growth inhibition (GI) (Pseudomonas aeruginosa [5]): inactive
growth inhibition (GI) (Candida albicans [6]): inactive
MIC (Bacillus subtilis [17]; IFO 3007, 24 h): 4 µg/mL (≈ 12.3 µM)
inhibition in vivo at 20 mg/kg (Rattus norvegicus [7]): 50.6%
inhibition in vivo at 40 mg/kg (Rattus norvegicus [8]): 65.2%

Clc1ccccc1C(c1ccccc1)(c1ccccc1)n1ccnc1 [CLOTRIMAZOLE]
GI (Candida albicans [20]): 21 mm
MIC (Candida albicans [21]): 2 µg/mL (≈ 5.8 µM)

CC1(C)S[C@@H]2[C@H](NC(=O)[C@H](N)c3ccccc3)C(=O)N2[C@H]1C(=O)O [AMPICILLIN]
GI (Staphylococcus aureus [11]): 23 mm
GI (Bacillus subtilis [12]): 21 mm
GI (Micrococcus luteus [13]): 19 mm
GI (Escherichia coli [14]): 17 mm
GI (Pseudomonas aeruginosa [15]): 17 mm
MIC (Bacillus subtilis [17]; IFO 3007, 24 h): 0.5 µg/mL (≈ 1.43 µM)
MIC (Micrococcus luteus [18]; IFO 3232, 24 h): 2 µg/mL (≈ 5.72 µM)
MIC (Pseudomonas aeruginosa [10]; IFO 3448, 24 h): 2 µg/mL (≈ 5.72 µM)

S=C(Nc1ccccc1)Nc1nnc(C23CC4CC(CC(C4)C2)C3)s1
GI (Staphylococcus aureus [1]): 13 mm
GI (Bacillus subtilis [2]): 14 mm
GI (Micrococcus luteus [3]): 15 mm
growth inhibition (GI) (Escherichia coli [4]): inactive
growth inhibition (GI) (Pseudomonas aeruginosa [5]): inactive
growth inhibition (GI) (Candida albicans [6]): inactive

CCN1CCN(Cn2nc(C34CC5CC(CC(C5)C3)C4)sc2=S)CC1
GI (Staphylococcus aureus [1]): 12 mm
GI (Bacillus subtilis [2]): 13 mm
growth inhibition (GI) (Micrococcus luteus [3]): inactive
growth inhibition (GI) (Escherichia coli [4]): inactive
growth inhibition (GI) (Pseudomonas aeruginosa [5]): inactive
growth inhibition (GI) (Candida albicans [6]): inactive
inhibition in vivo at 20 mg/kg (Rattus norvegicus [7]): 11.3%
inhibition in vivo at 40 mg/kg (Rattus norvegicus [8]): 10.6%

S=C(Nc1ccc(Cl)cc1)Nc1nnc(C23CC4CC(CC(C4)C2)C3)s1
GI (Staphylococcus aureus [1]): 15 mm
GI (Bacillus subtilis [2]): 20 mm
GI (Micrococcus luteus [3]): 12 mm
growth inhibition (GI) (Escherichia coli [4]): inactive
growth inhibition (GI) (Pseudomonas aeruginosa [5]): inactive
growth inhibition (GI) (Candida albicans [6]): inactive
MIC (Bacillus subtilis [17]; IFO 3007, 24 h): 2 µg/mL (≈ 4.94 µM)
